Compound activity: PubChem BioAssay, The Scripps Research Institute Molecular Screening Center
Only some compounds are listed: those with a hit (about 3% of all), similar ones and a draw of the others.
Hsp70 activator: Hsp70 transcriptional activation, primary screen. HeLa Hsp70 promoter luciferase reporter, luminescence; scaled: vehicle 0, proteasome-inhibitor control 100%. activation, % at 10 µM. actives 0.04% (n = 200,000). AID 1203;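 active means activation above the mean across all tested compounds plus 3 SD, cutoff set per campaign, cut at about 5.5% in these data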
NPY Y1 blocker: blocks the human neuropeptide Y Y1 receptor; P25929; HEK293-CNG Y1 cells, membrane potential fluorescence; NPY at EC95, then isoproterenol; inhibition, % at 3.6 µM; actives 1% (n = 200,000);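 active means inhibition above the campaign mean inhibition of all tested compounds plus 3 SD, cut at about 20% in these data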
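Material: HEK293 cells co-expressing NPY Y1 receptor and cyclic-nucleotide gated channel. Timing: compound incubation 1 h at room temperature, readout 45 min post-stimulation. Signal: fluorescence, membrane potential probe.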
Wee1 degr inh: human Wee1 degradation inhibition, primary screen; P30291; HeLa Luc-Wee1K328M stability, luciferase luminescence; 100% = proteasome inhibitor MG132 effect; reporter increase, % at 5 µM; actives 1.2% (n = 220,000); AID 1321;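 active means activation above the mean of all tested compounds plus 3 SD, set per screening run, cut at about 8.8% in these data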;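 further: cells exposed to compound for 20 h before luminescence read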
NPY-Y2 antag: antagonists of human neuropeptide Y receptor Y2. NPY-Y2 expressing cells, antagonist mode. P49146. actives 0.99% (n = 140,000). AID 793. inhibition, % at 2.7 µM
Target sequence (P49146 whole entry, looked up): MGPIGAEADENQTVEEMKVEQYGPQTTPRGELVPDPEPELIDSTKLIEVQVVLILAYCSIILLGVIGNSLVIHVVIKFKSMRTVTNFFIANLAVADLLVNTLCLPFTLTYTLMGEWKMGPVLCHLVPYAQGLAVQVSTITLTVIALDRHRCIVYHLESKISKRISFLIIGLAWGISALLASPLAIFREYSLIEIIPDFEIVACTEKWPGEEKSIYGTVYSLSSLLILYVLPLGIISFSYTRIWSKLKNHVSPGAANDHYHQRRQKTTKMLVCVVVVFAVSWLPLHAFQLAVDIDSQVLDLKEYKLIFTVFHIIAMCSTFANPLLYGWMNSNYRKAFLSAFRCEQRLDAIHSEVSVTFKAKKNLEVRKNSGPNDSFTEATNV
NPY-Y1 PAM-ag: human NPY-Y1 potentiation or agonism, primary screen | actives 0.37% (n = 220,000) | NPY-Y1 expressing cells, potentiator/agonist activation | activation, % at 3.6 µM | P25929; in the data active means activation above about 33%, passing the limit was not always enough;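 further: cells stimulated with NPY at EC10 then isoproterenol at EC100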
NPY2 pot ag: human NPY-Y2 potentiation or agonism, primary screen. cells expressing NPY-Y2, potentiator/agonist read-out. P49146. activation, % at 3.6 µM. actives 0.45% (n = 220,000); in the data active means activation above about 27%;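 further: cells stimulated with NPY near EC25 plus isoproterenol at EC100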
NPY1 antag conf: human NPY-Y1 antagonism, confirmation | actives 21% (n = 1,200) | inhibition, % at 3.6 µM | shares compounds with NPY Y1 blocker | HEK293-CNG NPY-Y1, membrane potential fluorescence, cAMP; NPY challenge against isoproterenol-raised cAMP; in the data active means inhibition above about 20%
NPY-Y2 antag ct: antagonizes human NPY-Y2, counter-screen to NPY-Y1 antagonists; shares compounds with NPY Y1 blocker; actives 28% (n = 1,200); inhibition, % at 3.6 µM; HEK293 NPY-Y2 CNG membrane potential fluorescence, antagonism; cells given NPY, then isoproterenol
Hits are given with their value; - = inactive; . = not tested or not shown. Unless noted, no stated cut-off is given here; in the data, active means inhibition above about 17%; inactive means the rest.

SMILES	Hsp70 activator	NPY Y1 blocker	Wee1 degr inh	NPY-Y2 antag	NPY-Y1 PAM-ag	NPY2 pot ag	NPY1 antag conf	NPY-Y2 antag ct
CN(C(=O)COC(=O)c1ccc2ccccc2n1)C1CCS(=O)(=O)C1 (stereo not given)	-	-	-	.	-	-	.	.
Cc1ccc(Cn2nc(-c3ccccc3)nc2-c2ccccc2)cc1	-	25	-	-	-	-	-	-
CC1=CC=CN2C1=NC(=O)CC2(C)C(=O)N(CC(=O)NC1CCCC1)c1cc(C)cc(C)c1 (stereo not given)	-	-	-	.	-	-	.	.
CC(C)OCCCNC(=O)c1c(N)n(/N=C/c2cccs2)c2nc3ccccc3nc12	-	25	-	-	-	-	-	-
CC(/C=C/c1ccc(C)o1)=C\C(=O)O	-	22	-	-	-	-	-	-
CN(C)CCCN(C(=O)/C=C/c1cccs1)c1nc2ccc(F)cc2s1	-	-	-	.	-	-	.	.
Cc1ccc(C(=O)c2cc([N+](=O)[O-])ccc2N2CCOCC2)c(C)c1	-	34	-	-	-	-	-	22
N=c1n(CCN2CCOCC2)c2ccccc2n1CC(O)COc1ccccc1 (stereo not given)	-	-	-	-	-	-	.	.
COc1ccc(S(=O)(=O)N(C(C)=O)c2ccc(OC(C)=O)c3ccccc23)cc1[N+](=O)[O-]	-	-	-	-	-	-	.	.
O=C(Nc1ccccc1)c1cccc(S(=O)(=O)Oc2ccc([N+](=O)[O-])cc2)c1	-	-	-	-	-	-	.	.
CC(=O)Nc1ccc(S(=O)(=O)Nc2nc(C)cc(-n3nc(C)cc3C)n2)cc1	-	22	-	-	-	-	-	-
CC1CCN(CCOc2ccccc2-c2ccccc2)CC1	-	-	-	-	-	-	.	.
CCOC(=O)CNc1c(-c2ccccc2)nc2ccc(Cl)cn12	-	-	-	-	-	-	.	.
Cc1ccc(CNC(=O)CCc2nc(-c3cccs3)no2)cc1	-	21	-	-	-	-	-	-
COc1ccc(-c2ccc(SCC(=O)Nc3nccs3)nn2)cc1OC	-	-	-	.	-	-	.	.
O=C(CN1CCC(c2nc3ccccc3[nH]2)CC1)Nc1ccc2c(c1)OCO2	-	-	-	-	-	-	.	.
COc1ccc(Nc2nc(N)c([N+](=O)[O-])c(NCCO)n2)cc1	.	.	-	.	-	-	.	.
CC1CCc2sc3nc(NCc4ccco4)n4ncnc4c3c2C1 (stereo not given)	-	-	-	-	-	-	.	.
CC(=O)N1CCCN(Cc2cn(-c3cc(C)ccc3C)nc2-c2ccccc2)CC1	-	-	-	.	-	-	.	.
Nc1nn(-c2ccccc2)nc1C(=O)OCc1ccccc1F	-	30	-	.	-	-	-	-
O=Cc1ccc(OC2OCCOC2Oc2ccc(C=O)cc2)cc1 (stereo not given)	-	-	-	-	-	-	.	.
Cc1ccc2oc(=O)c3cc(C(=O)NCCN4CCc5ccccc5C4)sc3c2c1	-	-	-	-	-	-	.	.
Cc1cccc(NC(=O)CSc2nnc(Cc3ccccc3)o2)c1	-	-	-	.	-	-	.	.
Clc1ccc(-n2cccc2CN2CCc3c([nH]c4ccccc34)C2c2ccccn2)nc1 (stereo not given)	-	26	-	.	-	-	-	-
O=C1c2cccc3c(N4CCCCC4)ccc(c23)C(=O)N1c1ccc(O)cc1	-	22	-	.	-	-	-	20
CCOC(=O)c1c(C)n(-c2ccc(C)cc2)c2ccc(O)c(CN(C)C)c12	-	51	-	.	-	-	52	55
CCN(CC)CCN(Cc1cc2cc(C)cc(C)c2[nH]c1=O)C(=S)NCc1ccco1	-	21	-	-	-	-	-	-
Cc1cc2ccccn2c1C(=O)c1ccc(N/N=C/c2ccc(C(=O)O)cc2)c([N+](=O)[O-])c1	.	.	-	.	-	-	.	.
O=C(O)CCSc1nc2ccccc2s1	-	27	-	-	-	-	-	-
